Test results from paper PMC3180826 (ACS chemical neuroscience, 2010).
Where a chain is given by its changes, count along the chain named.

Columns and labels:
rM1 EE397/401DD = biological target: T1, rM1 EE397/401DD (Rattus norvegicus, UniProt P08482, E397D/E401D); assay: Calcium mobilization, rM1 EE397/401DD double mutant CHO-K1 cells; format: cell-based; details: compared with wt rM1 and triple mutant
T1 sequence (P08482 1-460 E397D/E401D): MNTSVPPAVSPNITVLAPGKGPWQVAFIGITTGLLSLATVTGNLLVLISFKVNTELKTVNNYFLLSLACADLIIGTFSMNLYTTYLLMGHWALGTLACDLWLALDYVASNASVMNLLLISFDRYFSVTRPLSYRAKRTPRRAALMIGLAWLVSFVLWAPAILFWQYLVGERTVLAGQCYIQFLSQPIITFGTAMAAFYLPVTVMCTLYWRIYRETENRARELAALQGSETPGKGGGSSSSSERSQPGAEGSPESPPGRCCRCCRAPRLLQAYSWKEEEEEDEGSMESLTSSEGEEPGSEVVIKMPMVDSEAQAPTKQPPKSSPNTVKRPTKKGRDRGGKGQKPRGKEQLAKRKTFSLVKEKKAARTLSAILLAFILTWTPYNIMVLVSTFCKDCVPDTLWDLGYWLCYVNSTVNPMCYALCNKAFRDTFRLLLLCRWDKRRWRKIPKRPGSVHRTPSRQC

rM1 Y381A = biological target: T2, rM1 Y381A (Rattus norvegicus, UniProt P08482, Y381A); assay: Calcium mobilization in rM1 Y381A; format: cell-based
T2 sequence (P08482 1-460 Y381A): T1 sequence (P08482 1-460 E397D/E401D) with Y381A, D397E, D401E

M4 = biological target: T3, M4 (Rattus norvegicus, UniProt P08485); assay: [3H]-NMS competition binding, M4 CHO membranes; details: concentrations well above those required to fully activate M1
T3 sequence (P08485 1-478): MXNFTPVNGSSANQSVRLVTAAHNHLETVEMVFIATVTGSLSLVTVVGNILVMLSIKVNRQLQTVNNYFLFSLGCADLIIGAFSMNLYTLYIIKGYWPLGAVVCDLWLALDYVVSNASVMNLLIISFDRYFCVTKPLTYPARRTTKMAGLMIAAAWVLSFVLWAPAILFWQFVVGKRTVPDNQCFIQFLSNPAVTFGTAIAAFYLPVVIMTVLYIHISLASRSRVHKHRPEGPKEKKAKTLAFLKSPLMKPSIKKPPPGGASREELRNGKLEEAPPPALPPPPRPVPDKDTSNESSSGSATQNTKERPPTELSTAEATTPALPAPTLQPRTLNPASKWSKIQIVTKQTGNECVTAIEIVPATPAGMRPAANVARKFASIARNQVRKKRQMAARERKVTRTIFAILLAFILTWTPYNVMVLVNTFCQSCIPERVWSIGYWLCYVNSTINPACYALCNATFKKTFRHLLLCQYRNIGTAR

rM1 E397V = biological target: T4, rM1 E397V (Rattus norvegicus, UniProt P08482, E397V); assay: Calcium mobilization, rM1 E397V mutant CHO-K1 cells; format: cell-based; details: compared with wt rM1
T4 sequence (P08482 1-460 E397V): T1 sequence (P08482 1-460 E397D/E401D) with D397V, D401E
Summary of the method: (§1)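 CHO-K1 cells were transiently transfected overnight at 37 °C with 10 μg of mutant rat M1 cDNA in pcDNA3.1+ using Fugene 6, then plated for the calcium assay. They were loaded with 2 μM Fluo-4 AM for 1 h at 37 °C in HEPES/probenecid-buffered HBSS, pH 7.4. Test compound dose–response series were added at 19 s. Calcium mobilization was measured as fluorescence increase over basal.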

rM1 K392D/E397V/E401H = biological target: T5, rM1 K392D/E397V/E401H (Rattus norvegicus, UniProt P08482, E397V/E401H/K392D); assay: Calcium mobilization, transiently transfected rM1 triple mutant CHO cells; format: cell-based; details: compared with wt rM1
T5 sequence (P08482 1-460 K392D/E397V/E401H): T1 sequence (P08482 1-460 E397D/E401D) with K392D, D397V, D401H
Summary of the method: as §1

M3 = M3 (Homo sapiens, UniProt P20309); assay: [3H]-NMS competition binding, M3 CHO membranes; details: concentrations well above those required to fully activate M1
Chain of M3 (P20309 whole entry): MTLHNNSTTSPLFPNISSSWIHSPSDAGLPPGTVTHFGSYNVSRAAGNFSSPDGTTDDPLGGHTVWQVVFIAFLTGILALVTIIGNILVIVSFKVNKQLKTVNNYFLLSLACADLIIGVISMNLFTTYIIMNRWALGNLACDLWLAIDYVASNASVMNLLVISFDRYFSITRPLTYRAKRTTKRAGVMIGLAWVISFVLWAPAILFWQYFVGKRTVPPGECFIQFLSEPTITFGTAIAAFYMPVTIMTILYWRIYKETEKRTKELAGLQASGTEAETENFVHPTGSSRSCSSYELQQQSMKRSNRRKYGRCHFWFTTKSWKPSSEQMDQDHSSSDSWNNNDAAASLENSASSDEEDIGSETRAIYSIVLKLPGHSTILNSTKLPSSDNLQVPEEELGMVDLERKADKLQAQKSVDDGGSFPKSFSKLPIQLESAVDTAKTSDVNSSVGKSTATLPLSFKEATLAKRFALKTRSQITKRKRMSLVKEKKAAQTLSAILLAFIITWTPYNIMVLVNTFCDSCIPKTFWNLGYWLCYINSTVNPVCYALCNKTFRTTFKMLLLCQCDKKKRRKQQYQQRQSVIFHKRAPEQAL

EC50 (rM1 Y381A): 0.304 ± 0.156 µM
rM1 Y381A AChmax (maximal efficacy) (rM1 Y381A; rM1 Y381A cells): 63.25 % max
reduction of [3H]-NMS binding to M4 (M4): did not reduce
functional activity at E397V mutant (rM1 E397V): mild reduction in potency and efficacy
functional response at K392D/E397V/E401H triple mutant (rM1 K392D/E397V/E401H): almost completely ablated
reduction of [3H]-NMS binding to M3 (M3): did not reduce
Structure (SMILES): CCOC(=O)N1CCC(NCCNC(=O)c2ccccc2)CC1 [VU0184670, ethyl 4-(2-benzamidoethylamino)piperidine-1-carboxylate]
functional potency and efficacy at EE397/401DD double mutant (rM1 EE397/401DD): decrease the potency and efficacy further toward the levels observed with the triple mutant
potency at M1 Y381A compared with WT M1 (rM1 Y381A; M1Y381A CHO cells vs WT M1 CHO cells): potencies similar to those observed in WT M1 CHO cells
